# Experimental data reported in paper PMC9748978 (RSC Advances, 2022).
# Read-outs that look alike come from different tables or passages of the source.
# Tests used:
# Tack = type: physicochemical; conditions: transdermal patch (cross-linked adhesive film containing the active ingredient)
# Method in brief: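 Tested with a tensile testing machine per AFERA 4015. The patch has an acrylate copolymer adhesive matrix with the active substance added as an ethyl acetate solution, dosed on the basis of 200 mg per 140 cm2. It was coated at 250 μm on polyester film and cross-linked by UV after 10 min at 110 °C.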
# Solubility in water = type: physicochemical; conditions: 25 °C, 24 h
# [1] = type: in vitro ADME; conditions: pig skin; for CUM – cumulative permeation mass / Q – the percentage of the applied dose after 24 h: 24 h; for CUM – cumulative permeation mass / Q – the percentage of the applied dose after 24 h / J SS – steady-state flux / K P – permeability coefficient / K m – skin partition coefficient / L T – lag time: solution in 70% ethanol; for steady-state flux (JSS): from ethanol solution
# Method in brief: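 Pig abdominal skin in Franz cells with 8 cm3 PBS (pH 7.4) acceptor at 37.0 ± 0.5 °C, stirred 400 rpm. Donor: 1 cm3 of about 5% solution (about 0.05 g cm−3) in 70% ethanol, stoppered. Acceptor sampled (0.3 cm3, buffer replaced) at 0.5–24 h and assayed by HPLC. Jss is the slope of cumulative mass versus time, and lag time is the x-intercept. Kp, D and Km are calculated from these. Mean ± SD, ANOVA/Tukey.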
# [2] = Accumulation in the skin after 24 h penetration; type: in vitro ADME, pig; conditions: after 24 h of penetration from solution, porcine skin
# Method in brief: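 Franz diffusion cells with porcine abdominal skin, PBS (pH 7.4) acceptor at 37.0 ± 0.5 °C. After 24 h penetration the skin was removed, rinsed in PBS pH 7.4, dried at room temperature, weighed, cut to the 1 cm2 diffusion area and minced. It was then extracted in methanol for 24 h at 4 °C, homogenized 3 min and centrifuged at 3500 rpm for 5 min. Supernatant was assayed by HPLC, expressed as μg IBU per g skin.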
# [3] = Thermogravimetric analysis; type: physicochemical; conditions: compound, TG
# Method in brief: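 About 5 mg samples were heated from 25 to 1000 °C on a thermobalance under nitrogen (10 ml min−1) and under air (25 ml min−1). Onset decomposition temperature was read from TG curves and maximum decomposition temperature from DTG curves.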
# [4] = n-octanol/water partition coefficient, shake flask method; type: physicochemical; conditions: n-octanol–water, 25 °C
# Method in brief: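 10 mg of compound was shaken with 5 ml n-octanol-saturated water and 5 ml water-saturated n-octanol, stirred 3 h at 25 °C, and the layers were separated. Aqueous concentration was measured by HPLC. Octanol-layer concentration was taken as total minus aqueous. log P = log C0 − log Cw.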
# [5] = compound, TG; cited from earlier work
# [6] = type: in vitro ADME, pig; conditions: from transdermal patch
Compound,Tack (Tack) [N],Solubility in water (Solubility in water) [g dm^−3],Solubility in water (as ibuprofen) (Solubility in water) [g IBU per dm^3],CUM – cumulative permeation mass [1] [μg cm^−2],Q – the percentage of the applied dose after 24 h [1] [%],J SS – steady-state flux [1] [μg cm^−2],K P – permeability coefficient [1] [×10⁻⁶ cm/s],K m – skin partition coefficient [1],L T – lag time [1] [min],accumulation in the skin [2] [μg IBU per g skin],T max (maximum decomposition temperature) [3] [°C],T onset (the onset of the thermal degradation) [3] [°C],log P [4],steady-state flux (JSS) [1] [μg IBU per cm^2 h],T max (maximum decomposition temperature) [5] [°C],T onset (the onset of the thermal degradation) [5] [°C],delay time (lag time) [6]
"CC(C)Cc1ccc(C(C)C(=O)[O-])cc1.[Na+] (stereo not drawn) [[IBU][Na], sodium ibuprofenate]",0.05,,,,,,,,,,,,,,,,
"CC(C)Cc1ccc(C(C)C(=O)O)cc1.CCCOC(=O)[C@@H](N)Cc1ccc(O)cc1 [[TyrOPr][IBU], L-tyrosine propyl ester ibuprofenate]",,8.569 ± 0.022,4.188 ± 0.065,284.27,9.51,25.57,4971.7,0.229,2.133,609.35 ± 106.07,209.4,148.1,+1.055,,,,
"CC(C)Cc1ccc(C(C)C(=O)O)cc1 (racemic) [[IBU], (R,S)-Ibuprofen, reference compound]",,,,133.35,9.33,25.87,,0.281,2.582,725.49 ± 164.6184,,,,25.87,218.7,189.8,
"CC(C)Cc1ccc(C(C)C(=O)O)cc1.CCCOC(=O)[C@@H](N)Cc1c[nH]c2ccccc12 [[TrpOPr][IBU], L-tryptophan propyl ester ibuprofenate]",,9.396 ± 0.027,4.577 ± 0.037,319.22,12.42,22.72,4418.6,0.208,2.179,595.41 ± 76.32,219.3,,+1.044,,,,
"CC(C)Cc1ccc(C(C)C(=O)O)cc1.CCCOC(=O)[C@@H](N)Cc1ccccc1 [[PheOPr][IBU], L-phenylalanine propyl ester ibuprofenate]",,9.481 ± 0.066,4.596 ± 0.161,454.86,15.80,28.01,5446.1,0.200,1.705,602.86 ± 76.98,,,+1.021,28.01,210.4,157.0,about 1 h
L-histidine propyl ester bis(ibuprofenate) [[HisOPr][IBU]],,,,335.13,7.90,21.33,4143.9,0.192,2.141,,212.5,157.5,+0.963,21.33,,,
